# Assay results published in ChEMBL document CHEMBL1240335, “Integrating high-content screening and ligand-target prediction to identify mechanism of action” (Nat Chem Biol, 2008).
# Active and inactive are the calls of the source. The calls are words filed in the database; no cut-off is given here.
# Experiments:
# Type in all cases: functional, cell-based
# HeLa [1] = test: Cytotoxicity against human HeLa cells assessed as inhibition of DNA replication by imaging analysis
# Outline: (§1)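 HeLa cells (2,000 per well, DMEM with 10% FBS) were plated overnight, then treated with compound at 10 μM final for 20 h at 37 °C, in duplicate. Cells were pulsed 40 min with 500 nM EdU and fixed in 3.7% paraformaldehyde. Replication was read by rhodamine-azide click labelling, mitosis by anti-phosphohistone H3 Ser10/Cy5, and DNA by Hoechst. Automated 10× imaging scored ≥500 cells per well.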
# HeLa [2] = test: Inhibition of mitosis in human HeLa cells by imaging analysis; outline: as §1
# HeLa [3] = test: Induction of cell cycle arrest in human HeLa cells assessed as accumulation at G1 arrest at 10 uM after 20 hrs by Hoescht 33342 staining
# Outline: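 HeLa cells plated at 2,000 per well in DMEM with 10% FBS and penicillin/streptomycin, grown overnight, then treated at a final 10 μM (diluted from 10 mM DMSO stock) for 20 h at 37 °C in duplicate. Pulsed 40 min with 500 nM EdU, fixed in 3.7% paraformaldehyde, stained with Hoechst 33342, anti-phosphoH3 Ser10 and rhodamine-azide. Imaged by automated microscopy at 10×; ≥500 cells scored per well.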
SMILES,inhibition (HeLa [1]),inhibition (HeLa [2]),Activity (HeLa [3])
C[C@@H]1C[C@H]2[C@@H]3CCC4=CC(=O)C=C[C@]4(C)[C@@]3(F)[C@@H](O)C[C@]2(C)[C@@]1(O)C(=O)CO,Active,Active,–
CC1=C2O[C@]3(O)C=C2C(=C(O)C1=O)[C@@H]1O[C@H](CC[C@H](C)/C=C(\C)C[C@@H](C)C[C@@H]3C)[C@H](C)[C@H](O)[C@H]1C,–,–,Active
CC[C@H]1CN2CCc3cc(OC)c(OC)cc3[C@@H]2C[C@@H]1C[C@H]1NCCc2cc(OC)c(OC)cc21,Active,Active,–
CCCCCC[C@H]1CC[C@@](O)([C@@](C)(O)C(=O)N[C@@H]2C(=O)N3NCCC[C@@H]3C(=O)N(O)[C@@H](COC)C(=O)NCC(=O)N3NCCC[C@H]3C(=O)N(O)[C@H](C)C(=O)O[C@H]2C)OC1C (some centres undefined),–,–,Active
C[C@@H]1C[C@@H]([C@H](O)CC2CC(=O)NC(=O)C2)C(=O)[C@@H](C)C1,Active,Active,–
CCC(=O)O[C@]1(C(=O)CCl)[C@@H](C)C[C@H]2[C@@H]3CCC4=CC(=O)C=C[C@]4(C)[C@@]3(F)[C@@H](O)C[C@@]21C,Active,Active,–
C[C@H]1O[C@@H](O[C@H]2[C@@H](O)C[C@H](O[C@H]3[C@@H](O)C[C@H](O[C@H]4CC[C@@]5(C)[C@H](CC[C@@H]6[C@@H]5C[C@@H](O)[C@]5(C)[C@@H](C7=CC(=O)OC7)CC[C@]65O)C4)O[C@@H]3C)O[C@@H]2C)C[C@H](O)[C@@H]1O,Active,Active,–
CC(=O)[C@H]1CC[C@H]2[C@@H]3CCC4=CC(=O)CC[C@]4(C)[C@H]3CC[C@]12C,Active,Active,–
CC(C)[C@H]1CC[C@@](O)(CCl)[C@H]2C(=O)OCC(C(=O)O)=C[C@H]12,–,–,Active
C[C@]12C=CC(=O)C=C1CC[C@H]1[C@@H]3C[C@@H](O)[C@](O)(C(=O)CO)[C@@]3(C)C[C@H](O)[C@@]12F,Active,Active,–
C[C@]12CC[C@H](O)C[C@H]1CC[C@@H]1[C@@H]2CC[C@]2(C)[C@@H](C3=CC(=O)OC3)CC[C@]12O,Active,Active,–
C#C[C@]1(O)CC[C@H]2[C@@H]3CCC4=Cc5oncc5C[C@]4(C)[C@H]3CC[C@@]21C,Active,Active,–
C[C@@H]1O[C@@H](O[C@H]2C[C@@H](O)[C@]3(CO)[C@H]4[C@H](O)C[C@]5(C)[C@@H](C6=CC(=O)OC6)CC[C@]5(O)[C@@H]4CC[C@]3(O)C2)[C@H](O)[C@H](O)[C@H]1O,Active,Active,–
COC[C@H]1C(=O)NCC(=O)N2NCCC[C@H]2C(=O)N(O)[C@H](C)C(=O)O[C@@H](C(C)C)[C@H](NC(=O)[C@](C)(O)[C@]2(O)CC[C@@H](CC(C)C)[C@H](C)O2)C(=O)N2NCCC[C@@H]2C(=O)N1O,–,–,Active
